Sampled rows, rich in hits. Any-hit rate of the full collection: about 2.1%.
TDP2 absorb – human TDP2 enzyme inhibitors, primary screen, biochemical, epi absorbance, recombinant enzyme. T5PNP hydrolysis, p-nitrophenol absorbance 415 nm. inhibition, % at 12.8 µM. 370,000 compounds, 0.34% hits;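 active means inhibition above the mean of all tested compounds plus 3 SD, set per campaign, cut at about 25% in these data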;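 further: 0% = DMSO with enzyme and 100% = buffer with substrate but no TDP2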
Target sequence (O95551 whole entry, looked up): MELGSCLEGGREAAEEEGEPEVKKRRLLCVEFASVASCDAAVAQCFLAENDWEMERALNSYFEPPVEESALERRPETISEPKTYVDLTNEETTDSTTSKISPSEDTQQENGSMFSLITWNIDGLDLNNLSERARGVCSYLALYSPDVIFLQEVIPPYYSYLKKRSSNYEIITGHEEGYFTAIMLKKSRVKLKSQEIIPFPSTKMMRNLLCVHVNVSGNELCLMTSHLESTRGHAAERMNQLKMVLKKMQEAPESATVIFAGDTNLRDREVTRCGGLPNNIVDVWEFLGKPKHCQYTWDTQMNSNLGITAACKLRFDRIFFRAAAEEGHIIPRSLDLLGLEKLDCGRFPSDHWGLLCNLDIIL
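Evaluation: % inhibition relative to enzyme-containing and enzyme-free wells. Material: recombinant human TDP2. Benchmarks: enzyme-free and DMSO wells. Timing: enzyme reaction with compound for 2 h at 37 °C. Compound dosing: 12.8 µM only. Measured by: p-Nitrophenol epi absorbance. Reagent: T5PNP substrate at 5 mM, a TopII-DNA adduct mimic. Replication: single well per compound.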
GSTO1 counter – inhibitors of recombinant GSTO1, primary screen, counter-screen for RBBP9 inhibitor project, biochemical, fluorescence polarization; Glutathione S-transferase omega-1 (Homo sapiens), P78417; activity-based probe fluorescence polarization; inhibition, % at 5.96 µM; 300,000 compounds, 1.1% hits;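 active means inhibition above the campaign mean inhibition plus 3 SD, cut at about 35% in these data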;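 further: 0% = GSTO1-1 with DMSO and 100% = wells lacking GSTO1-1 enzyme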
Target sequence (P78417 whole entry, looked up): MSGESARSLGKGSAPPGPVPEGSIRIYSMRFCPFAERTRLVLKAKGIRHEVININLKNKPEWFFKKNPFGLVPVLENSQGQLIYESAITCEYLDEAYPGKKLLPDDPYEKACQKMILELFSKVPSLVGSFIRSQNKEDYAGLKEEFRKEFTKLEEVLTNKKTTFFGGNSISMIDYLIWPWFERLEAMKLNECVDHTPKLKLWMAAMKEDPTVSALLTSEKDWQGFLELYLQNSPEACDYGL
PP5 inh – PP5 phosphatase inhibitors, primary screen, biochemical, fluorescence. Serine/threonine-protein phosphatase 5 (Homo sapiens), P53041. purified PP5c, OMFP substrate fluorescence. inhibition, % at 6.7 µM. 320,000 compounds, 0.18% hits. AID 1987, 2009;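 active means inhibition above the campaign's mean inhibition across all tested compounds plus 3 SD, cut at about 9.5% in these data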;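 further: 0% = DMSO only and 100% = 100 µM cantharidin control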
Apaf-1 inh – inhibitors of human Apaf-1 apoptosome, primary screen, biochemical, DEVD-Rh110 fluorescence, uHTS; AID 489030, 2010; 330,000 compounds, 0.71% hits; reconstituted apoptosome caspase-3 activity; Apoptotic protease-activating factor 1 (Homo sapiens), O14727; inhibition, % at 20 µM; active means inhibition of at least 40% at 20 µM;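 further: plate controls were DMSO wells for no effect and DEVD-CHO caspase inhibitor wells for full effect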
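Medium: Hepes buffer, pH 7.5 / System: biochemical Apaf-1 apoptosome reconstitution / Measured by: Rh110 fluorescence, excitation 480 nm, emission 540 nm / Times: compound with Apaf-1, dATP, procaspase-3 30 min, then 50 min reaction, room temperature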
PP1 counter – PP1-alpha phosphatase inhibitors, primary screen, counter-screen for PP5 inhibitor project, biochemical, fluorescence, OMFP substrate, single point. Serine/threonine-protein phosphatase PP1-alpha catalytic subunit (Homo sapiens), P62136. purified PP1alpha. inhibition, % at 6.7 µM. 320,000 compounds, 0.9% hits;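 active means inhibition above the mean inhibition of all tested compounds plus 3 SD, computed separately for each screening campaign, cut at about 15% in these data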
TDP2 inh conf – human TDP2 enzyme inhibitors, retest, confirmation, biochemical, epi absorbance, recombinant enzyme | absorbance read-out | AID 743263, 2014 | 1,100 compounds, 22% hits | shares compounds with TDP2 absorb | inhibition, % at 12.8 µM; in the data active means inhibition above about 25%;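 further: 0% = vehicle with enzyme and 100% = no enzyme buffer only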
Numbers without * were called inactive; . = not tested or not shown.

SMILES | TDP2 absorb | GSTO1 counter | PP5 inh | Apaf-1 inh | PP1 counter | TDP2 inh conf
O=[N+]([O-])c1cccc(NCCCN2CCC(C(O)(c3ccccc3)c3ccccc3)CC2)c1 | 3 | . | . | . | . | .
O=C(c1ccc2ncsc2c1)N1CCCCC1 | 12 | 12 | -6 | 4 | -4 | .
COc1ccc2[nH]c3c(c2c1)CCN[C@]31C(=O)N(c2ccccc2)c2ccccc21 | -1 | . | . | . | . | .
CCN(CC)CCCNc1ccc2ncn3c4ccc(O)cc4c(=O)c1c23 | 87* | . | . | . | . | 28*
O=C(CSc1nnc(-c2cccs2)o1)c1ccc2c(c1)OCO2 | 5 | . | . | . | . | .
CS(=O)(=O)N1CCN(c2ccc(NC(=O)c3ccc(-c4ccc(Cl)cc4)o3)cc2)CC1 | -3 | -7 | -1 | -24 | 10 | .
CCN(CC)CCN1C(=O)C(=O)/C(=C(/O)c2ccc(C)cc2)C1c1cccnc1 (centres undefined) | 32* | -3 | 1 | -19 | -1 | 6
C#CCOCCOCCOCCNc1nc(N2CCN(C(=O)CCCCCCCCCCNC(=O)[C@@H](CCSC)n3cc(CCO)nn3)CC2)nc(N2CCN(C(=O)CCCCCCCCCCNC(=O)[C@@H]([C@H](C)O)n3cc(C)nn3)CC2)n1 | 0 | -22 | 1 | 34 | 6 | .
NS(=O)(=O)c1ccc(NC(=O)COC(=O)c2ccc([N+](=O)[O-])s2)cc1 | 28* | 44* | 3 | 10 | -2 | 36*
CN1c2ccccc2C(C)(C)C12CC(c1ccc(Cl)c(S(=O)(=O)N3CCCC3)c1)=NO2 (centres undefined) | . | 5 | 0 | -5 | 0 | .
C[C@@H]1CN([C@H](C)CO)C(=O)c2c(c3ccccc3n2C)-c2ccccc2CO[C@H]1CN(C)Cc1ccc(Oc2ccccc2)cc1 | -1 | . | . | . | . | .
O=C1/C(=C\c2ccc(O)c(O)c2)C(c2ccccc2)=NN1c1ccccc1 | 26* | . | . | . | . | 6
COc1ccccc1-c1ccc(SCC(=O)NC2CCCC2)nn1 | 37* | -4 | 1 | 0 | -3 | -10
c1ccc(Cc2ccc(OCCN3CCOCC3)cc2)cc1 | 0 | -4 | 1 | 10 | 5 | .
O=C(O)CSC1CC(=O)N(c2ccc(Cl)c(Cl)c2)C1=O (centres undefined) | -5 | 5 | 3 | 3 | -3 | .
O=C(COc1ccccc1F)Nc1ccc2[nH]c(=O)[nH]c2c1 | 28* | -3 | -1 | 2 | -4 | 6
CC1=NN(c2ccccc2)C(=O)C1C=Nc1ccc(N(C)C)cc1 (centres undefined) | 32* | 63* | 4 | 38 | -3 | 8
O=C(C1=C(O)C(=O)N(CCN2CCOCC2)C1c1cccc([N+](=O)[O-])c1)c1cc2ccccc2o1 (centres undefined) | -8 | . | . | . | . | .
CCOC(=O)C1=C(Cc2ccc(C)cc2)C(=O)c2ccccc2C1=O | 31* | 17 | 4 | 15 | 1 | 27*
COc1ccc(NC2=C(NC(C)=O)C(=O)c3ccccc3C2=O)cc1 | 11 | 17 | 0 | 14 | -6 | .
COc1ccc2c(c1)CCCN2C(=O)C1CCCN(S(=O)(=O)c2cc(OC)ccc2OC)C1 (centres undefined) | -3 | . | . | . | . | .
COc1ccc(OC)c(C2C(C#N)=C(N)Oc3c2c(C)nn3-c2cccc(Cl)c2)c1 (centres undefined) | 82* | 20 | 0 | -4 | 4 | 8
Cc1ccc(C)c(S(=O)(=O)NCc2ccc(C(=O)N3CCOCC3)cc2)c1 | 25* | 1 | -1 | -47 | -2 | -5
O=C1CCc2cc(S(=O)(=O)N3CCN(Cc4cccc5c4OCO5)CC3)ccc2N1 | -3 | . | . | . | . | .
CCCCOc1ccc(CSCCNC(=S)Nc2ccccc2)cc1 | 2 | 5 | 3 | 27 | 2 | .
SMILES | TDP2 absorb | GSTO1 counter | PP5 inh | Apaf-1 inh | PP1 counter | TDP2 inh conf
COc1ccccc1/C=C/c1nc(S(=O)(=O)c2ccccc2)c(N2CCC(C(N)=O)CC2)o1 | 26* | 1 | 0 | 13 | -2 | -11
COC(=O)c1cc2c(c3c4ccccc4n(S(=O)(=O)c4ccc(OC)cc4)c13)C(=O)N(Cc1ccccc1OC)C2 | 4 | . | . | . | . | .
Cc1nn(-c2ccccc2)nc1C(=O)Nc1ccccc1C(=O)NCC1CC1 | 11 | . | . | . | . | .
Cc1cc(C)cc(NC(=O)N2CCN(Cc3nc4ccccc4c(=O)[nH]3)CC2)c1 | 6 | . | . | . | . | .
O=C(O)C(Cc1c[nH]c2ccccc12)NS(=O)(=O)c1ccc(F)cc1 (centres undefined) | 28* | . | . | . | . | -1
COc1ccc(N(C(=O)Cn2nnc(-c3ccccc3F)n2)C(C(=O)NCC2CCCO2)c2ccc(Cl)cc2)cc1 (centres undefined) | 26* | 7 | -1 | 2 | -4 | 2
c1nc(NC[C@@H]2CCCO2)c2cc(-c3ccc4c(c3)OCO4)ccc2n1 | 0 | . | . | . | . | .
O=C(CN1C(=O)CCS(=O)(=O)c2ccccc21)NCCc1ccccc1 | 26* | 5 | 1 | -8 | -2 | 10
O=C1Nc2c(Cl)cc(Cl)cc2C1=O | 49* | . | . | . | . | 54*
COCc1ccc(CN2CCC(C(=O)Nc3cccc(-c4cscn4)c3)CC2)o1 | 9 | 0 | 1 | -4 | -4 | .
Cc1[nH]n(-c2ccccc2)c(=O)c1-c1ccc(Cl)cc1 | 0 | 13 | -3 | 10 | 4 | .
CCOc1cccc(OCCCCn2cnc3ccccc3c2=O)c1 | 25* | -4 | 1 | -9 | -2 | 0
Cc1oc(-c2ccccc2F)nc1CS(=O)(=O)CC(=O)NC(C)CCc1ccccc1 (centres undefined) | 27* | -4 | 4 | 25 | 1 | -1
CCc1ccccc1NC(=O)c1cccc(NC(=O)/C=C/c2ccco2)c1 | -7 | -6 | 3 | 10 | 1 | .
Cc1nn(-c2ccccc2)c2nc(-c3ccncc3)cc(C(=O)NCc3ccco3)c12 | -8 | -16 | 2 | 30 | 3 | .
Cc1ccccc1CN1CCN(C(=O)c2ccc(F)cc2)CC1 | 29* | . | . | -4 | . | 11
COc1ccccc1C(=O)COC(=O)C(CCSC)NC(=O)COc1ccccc1 (centres undefined) | 25* | 14 | 3 | 17 | -3 | 1
Cc1cccc(CN2CCSCC2)c1 | 27* | 5 | 5 | -15 | 1 | -2
CC(C)C1Cc2[nH]c(=O)c(C(=O)O)cc2CO1 (centres undefined) | 29* | -3 | 1 | -15 | -5 | 9
COc1ccccc1-c1csc(Nc2ccc(Oc3ccccc3)cc2)n1 | -1 | . | . | . | . | .
CN(C)c1cccc(C(=O)OCC(=O)NC2CCCC2)c1 | 26* | -2 | 1 | 11 | 4 | 6
O=C(Nn1c(C2CCCCC2)nc2ccccc2c1=O)c1cc(Cl)ccc1[N+](=O)[O-] | -2 | 8 | -1 | 10 | -2 | .
